Assay results published in ChEMBL document CHEMBL1123428, “In vitro labeling of serotonin-S2 receptors: synthesis and binding characteristics of [3H]-7-aminoketanserin” (J Med Chem, 1986).

Experiments:
[1] = species on record: Rattus norvegicus; test: Compound was evaluated for its activity at solubilized receptor (CHAPS/salt-solubilized preparation) from rat frontal cortex; type: functional, organism-based; details: for IC50: Rattus norvegicus, Frontal cortex
[2] = species on record: Rattus norvegicus; test: Compound was evaluated for its activity at membrane-bound receptor (M+L+P fraction) from rat frontal cortex; type: functional, organism-based; details: for IC50: Rattus norvegicus, Frontal cortex
[3] = molecular target: T1, Adrenergic receptor alpha-1 (Rattus norvegicus, UniProt P15823+P23944+P43140); test: Compound was evaluated for binding activity against [3H]-WB- 4101 as radioligand for alpha-1 adrenergic receptor; type: protein assay
T1 sequence (P15823 whole entry): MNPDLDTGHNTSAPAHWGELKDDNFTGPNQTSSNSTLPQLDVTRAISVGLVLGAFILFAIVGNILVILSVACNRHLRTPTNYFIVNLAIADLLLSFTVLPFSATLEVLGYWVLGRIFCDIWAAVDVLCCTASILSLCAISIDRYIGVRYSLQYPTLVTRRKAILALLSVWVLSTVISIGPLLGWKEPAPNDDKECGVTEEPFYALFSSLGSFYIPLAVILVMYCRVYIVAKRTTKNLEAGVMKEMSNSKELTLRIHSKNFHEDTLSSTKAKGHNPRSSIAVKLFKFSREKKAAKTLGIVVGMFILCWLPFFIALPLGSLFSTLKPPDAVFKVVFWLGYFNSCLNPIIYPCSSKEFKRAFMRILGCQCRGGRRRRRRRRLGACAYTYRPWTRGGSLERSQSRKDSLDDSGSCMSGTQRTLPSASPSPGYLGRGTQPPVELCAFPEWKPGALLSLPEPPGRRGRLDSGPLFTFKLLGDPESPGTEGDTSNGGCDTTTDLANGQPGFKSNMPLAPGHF
T1 sequence (P23944 whole entry): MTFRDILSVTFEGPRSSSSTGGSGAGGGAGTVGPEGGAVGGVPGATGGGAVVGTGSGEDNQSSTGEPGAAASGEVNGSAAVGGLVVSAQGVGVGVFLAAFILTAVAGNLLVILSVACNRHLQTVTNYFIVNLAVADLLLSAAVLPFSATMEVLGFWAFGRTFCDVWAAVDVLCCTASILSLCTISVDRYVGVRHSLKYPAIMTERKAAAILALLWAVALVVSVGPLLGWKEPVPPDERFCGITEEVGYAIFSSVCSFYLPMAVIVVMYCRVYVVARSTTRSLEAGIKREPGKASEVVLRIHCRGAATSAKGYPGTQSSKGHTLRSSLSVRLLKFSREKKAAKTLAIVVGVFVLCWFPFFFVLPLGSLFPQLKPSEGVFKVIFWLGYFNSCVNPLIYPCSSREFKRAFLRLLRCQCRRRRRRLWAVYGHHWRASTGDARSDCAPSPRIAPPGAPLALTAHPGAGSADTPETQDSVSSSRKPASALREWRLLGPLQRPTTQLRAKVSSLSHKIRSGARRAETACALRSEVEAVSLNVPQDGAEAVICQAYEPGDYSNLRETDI
T1 sequence (P43140 whole entry): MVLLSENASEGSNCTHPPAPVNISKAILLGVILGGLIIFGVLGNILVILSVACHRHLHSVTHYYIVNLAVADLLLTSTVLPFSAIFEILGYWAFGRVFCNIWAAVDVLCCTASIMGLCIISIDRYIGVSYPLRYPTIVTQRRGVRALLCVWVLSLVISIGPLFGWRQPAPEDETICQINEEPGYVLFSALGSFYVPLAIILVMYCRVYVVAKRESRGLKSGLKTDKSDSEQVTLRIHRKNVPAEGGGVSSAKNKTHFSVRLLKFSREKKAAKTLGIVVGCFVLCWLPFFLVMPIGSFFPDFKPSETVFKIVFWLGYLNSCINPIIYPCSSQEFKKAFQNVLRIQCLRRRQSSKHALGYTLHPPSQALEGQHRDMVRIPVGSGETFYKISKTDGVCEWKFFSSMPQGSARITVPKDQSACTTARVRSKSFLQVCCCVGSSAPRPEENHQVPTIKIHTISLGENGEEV
How it was run: (§1)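 Filtration binding technique applied to rat or guinea pig brain tissue. Tissues, buffers, radioligands and incubation conditions per earlier methods. Ki computed using radioligand KD values from the literature.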

[4] = Binding affinity for detergent solubilized 5-HT-S2 receptor; design: species or system Rattus norvegicus
How it was run: (§2)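 Rat frontal cortex microsomal fraction solubilized for 12 min at 4 °C in CHAPS/NaCl medium (13.6 mM CHAPS, 2.8 M NaCl, pH 7.2), centrifuged at 180000 g, and supernatant diluted to 1:16 w/v. Incubated 15 min at 30 °C with 2 nM [3H]-7-aminoketanserin (final) and drug. Free ligand removed by charcoal/BSA, supernatant counted. IC50 from two triplicate experiments; Ki by Cheng-Prusoff.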

[5] = molecular target: Serotonin 2 (5-HT2) receptor (Rattus norvegicus, UniProt P30994+P08909+P14842); test: Evaluated for binding activity against [3H]ketanserin as radioligand for 5-hydroxytryptamine 2 receptor; type: protein assay; how it was run: as §1
[6] = species on record: Rattus norvegicus; test: (§3) Number of binding sites of the receptor was determined
How it was run: (§4)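 Saturation binding of [3H]-7-aminoketanserin to rat frontal cortex (M+L+P) fraction (three experiments) or solubilized preparation (two experiments), each in triplicate. Specific binding is total minus binding with a 1000-fold methysergide excess. Bmax and KD taken from computer-fitted Scatchard plots.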

[7] = molecular target: D(2) dopamine receptor (Rattus norvegicus, UniProt P61169); test: Compound was evaluated for binding activity against [3H]haloperidol as radioligand for Dopamine receptor D2; how it was run: as §1
[8] = species on record: Rattus norvegicus; test: as §3; how it was run: as §4; remark: listed apart in the source
[9] = Compound was evaluated at solubilized receptor (CHAPS/salt-solubilized preparation) from rat frontal cortex; type: tissue-based; how it was run: as §2
[10] = molecular target: Histamine H1 receptor (Rattus norvegicus, UniProt P31390); test: Compound was evaluated for binding activity against [3H]pyrilamine as radioligand for Histamine H1 receptor; how it was run: as §1
[11] = molecular target: T2, Adrenergic receptor alpha-2 (Rattus norvegicus, UniProt P22086+P19328+P22909); test: Compound was evaluated for binding activity against [3H]clonidine as radioligand for alpha-2 adrenergic receptor; type: protein assay; how it was run: as §1
T2 sequence (P22086 whole entry): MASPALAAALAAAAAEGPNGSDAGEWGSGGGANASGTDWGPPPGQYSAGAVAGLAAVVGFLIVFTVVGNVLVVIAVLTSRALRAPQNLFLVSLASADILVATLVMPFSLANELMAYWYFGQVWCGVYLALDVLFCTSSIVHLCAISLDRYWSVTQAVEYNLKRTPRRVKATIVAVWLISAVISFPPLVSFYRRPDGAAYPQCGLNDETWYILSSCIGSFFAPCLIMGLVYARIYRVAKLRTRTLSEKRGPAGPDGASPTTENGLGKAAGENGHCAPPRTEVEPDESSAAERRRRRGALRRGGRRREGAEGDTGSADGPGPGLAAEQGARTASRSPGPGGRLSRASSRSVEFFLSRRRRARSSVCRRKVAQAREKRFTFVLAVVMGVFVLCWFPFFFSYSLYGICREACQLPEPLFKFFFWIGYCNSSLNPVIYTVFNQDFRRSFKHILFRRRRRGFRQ
T2 sequence (P19328 whole entry): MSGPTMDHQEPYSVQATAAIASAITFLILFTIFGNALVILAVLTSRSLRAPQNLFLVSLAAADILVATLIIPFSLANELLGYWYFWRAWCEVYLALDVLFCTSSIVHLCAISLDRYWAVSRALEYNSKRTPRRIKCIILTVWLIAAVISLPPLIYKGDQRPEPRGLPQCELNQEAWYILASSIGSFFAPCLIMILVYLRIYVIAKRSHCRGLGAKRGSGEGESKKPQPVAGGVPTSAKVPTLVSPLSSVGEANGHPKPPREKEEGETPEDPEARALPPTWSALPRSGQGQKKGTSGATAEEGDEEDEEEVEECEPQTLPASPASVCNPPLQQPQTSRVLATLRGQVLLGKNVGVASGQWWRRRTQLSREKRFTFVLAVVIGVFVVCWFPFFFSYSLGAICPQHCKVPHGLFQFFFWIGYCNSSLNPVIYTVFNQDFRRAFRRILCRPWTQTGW
T2 sequence (P22909 whole entry): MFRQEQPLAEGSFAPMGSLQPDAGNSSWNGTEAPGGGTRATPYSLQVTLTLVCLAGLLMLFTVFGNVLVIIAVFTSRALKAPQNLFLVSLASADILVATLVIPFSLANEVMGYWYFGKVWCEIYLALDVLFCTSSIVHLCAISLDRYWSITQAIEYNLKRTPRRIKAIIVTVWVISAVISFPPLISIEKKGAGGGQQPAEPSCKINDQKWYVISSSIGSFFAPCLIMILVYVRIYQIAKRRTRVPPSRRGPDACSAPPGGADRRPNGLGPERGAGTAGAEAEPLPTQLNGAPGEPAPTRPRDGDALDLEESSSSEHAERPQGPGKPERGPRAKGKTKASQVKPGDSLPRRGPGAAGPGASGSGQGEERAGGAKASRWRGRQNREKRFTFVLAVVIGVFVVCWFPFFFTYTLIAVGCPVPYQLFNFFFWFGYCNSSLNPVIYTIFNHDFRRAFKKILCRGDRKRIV

[12] = molecular target: T3, Serotonin 1 (5-HT1) receptor (Rattus norvegicus, UniProt P28564+P30940+P19327+P28565); test: Compound was evaluated for binding activity against [3H]-5-HT as radioligand for serotonin S1 receptor; type: protein assay; how it was run: as §1
[13] = molecular target: Muscarinic acetylcholine receptor; test: Compound was evaluated for binding activity against [3H]dexetimide as radioligand for muscarinic-acetylcholine receptor; type: protein assay; how it was run: as §1
[14] = molecular target: Adrenergic receptor beta (Rattus norvegicus, UniProt P18090+P10608+P26255); test: Compound was evaluated for binding activity against [3H]dihydroalprenolol as radioligand for beta adrenergic receptor; type: protein assay; how it was run: as §1
[15] = Half life time was determined; type: ADME
How it was run: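 Kinetics of [3H]-7-aminoketanserin at rat frontal cortex receptors, membrane-bound (M+L+P) or CHAPS/salt-solubilized. Association ran for 20 min. Dissociation was started by adding a 1000-fold excess of pipamperone and treated as first-order. Means ± SD of independent triplicate experiments.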

[16] = Compound was evaluated at membrane-bound receptor (M+L+P fraction) from rat frontal cortex; type: tissue-based
How it was run: (§5)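 Rat frontal cortex (M+L+P) fraction, diluted 1:100 w/v, in 50 mM Tris-HCl pH 7.7. Incubated 15 min at 37 °C with 1 nM [3H]-7-aminoketanserin (final) and unlabeled drug. Stopped by rapid GF/B filtration with two ice-cold buffer rinses, then scintillation counting. IC50 from two experiments in triplicate; Ki by Cheng-Prusoff.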

[17] = Binding affinity for membrane-bound 5-HT-S2 receptor; design: species or system Rattus norvegicus; how it was run: as §5
[18] = molecular target: T3, Serotonin 1 (5-HT1) receptor; test: Compound was evaluated for binding activity against [3H]5-HT as radioligand for serotonin S1 receptor; type: protein assay; how it was run: as §1

Sequence of D(2) dopamine receptor (P61169 whole entry): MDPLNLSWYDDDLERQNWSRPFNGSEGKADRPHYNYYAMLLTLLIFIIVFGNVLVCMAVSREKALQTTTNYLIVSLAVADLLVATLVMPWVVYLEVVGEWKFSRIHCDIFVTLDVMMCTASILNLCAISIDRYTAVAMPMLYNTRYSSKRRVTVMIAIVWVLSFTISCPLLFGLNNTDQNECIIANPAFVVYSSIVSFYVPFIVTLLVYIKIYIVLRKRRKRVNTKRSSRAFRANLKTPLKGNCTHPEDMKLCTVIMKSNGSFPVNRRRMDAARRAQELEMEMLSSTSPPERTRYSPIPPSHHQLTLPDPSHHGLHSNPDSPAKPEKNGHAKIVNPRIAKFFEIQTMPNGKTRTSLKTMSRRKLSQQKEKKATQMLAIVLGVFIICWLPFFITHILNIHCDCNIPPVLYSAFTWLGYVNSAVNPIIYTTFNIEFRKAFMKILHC
Sequence of Histamine H1 receptor (P31390 whole entry): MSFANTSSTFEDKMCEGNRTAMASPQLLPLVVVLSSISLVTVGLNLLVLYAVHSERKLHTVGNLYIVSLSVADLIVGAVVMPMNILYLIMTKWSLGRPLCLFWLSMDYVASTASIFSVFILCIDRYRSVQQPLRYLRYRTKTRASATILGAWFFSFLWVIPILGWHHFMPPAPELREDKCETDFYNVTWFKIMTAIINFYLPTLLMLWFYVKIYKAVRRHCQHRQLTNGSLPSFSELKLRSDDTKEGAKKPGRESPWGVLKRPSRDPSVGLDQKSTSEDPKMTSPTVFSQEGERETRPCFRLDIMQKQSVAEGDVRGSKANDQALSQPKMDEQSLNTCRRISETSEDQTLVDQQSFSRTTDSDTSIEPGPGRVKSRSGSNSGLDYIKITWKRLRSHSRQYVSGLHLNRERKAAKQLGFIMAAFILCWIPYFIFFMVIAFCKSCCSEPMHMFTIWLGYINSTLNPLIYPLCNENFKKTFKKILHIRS

NC(=O)C1(N2CCCCC2)CCN(CCCC(=O)c2ccc(F)cc2)CC1 [PIPAMPERONE]
Ki [1]: 9.53 nM
IC50 [1]: 19.1 nM
Ki [2]: 1.39 nM
IC50 [2]: 5.37 nM

NCCc1c[nH]c2ccc(O)cc12 [SEROTONIN]
Ki [1]: 14100 nM
IC50 [1]: 28200 nM
Ki [2]: 919 nM
IC50 [2]: 3550 nM

O=C(c1ccc(F)cc1)C1CCN(CCn2c(=O)[nH]c3ccccc3c2=O)CC1 [KETANSERIN]
Ki [1]: 3.97 nM
IC50 [1]: 7.94 nM
Ki [2]: 0.68 nM
IC50 [2]: 2.63 nM

COc1cccc(OC)c1OCCNCC1COc2ccccc2O1 (stereo unspecified)
Ki [1]: 3880 nM
IC50 [1]: 7760 nM
Ki [2]: 697 nM
IC50 [2]: 2690 nM

Cc1nc2ccccn2c(=O)c1CCN1CCC(C(=O)c2ccc(F)cc2)CC1 [PIRENPERONE]
Ki [1]: 3.54 nM
IC50 [1]: 7.08 nM
Ki [2]: 0.47 nM
IC50 [2]: 1.82 nM

(-)-BUTACLAMOL
-Log IC50 [1]: 4.56
Ki [1]: 13800 nM
-Log IC50 [2]: 4.9
Ki [2]: 3260 nM

COc1ccc(CN(CCN(C)C)c2ccccn2)cc1 [PYRILAMINE]
Ki [1]: 9980 nM
IC50 [1]: 20000 nM
Ki [2]: 1030 nM
IC50 [2]: 3980 nM

CN(C)CCc1c[nH]c2ccc(O)cc12 [BUFOTENINE]
Ki [1]: 6300 nM
IC50 [1]: 12600 nM
Ki [2]: 341 nM
IC50 [2]: 1320 nM

O=c1[nH]c2ccccc2n1CCCN1CCC(n2c(=O)[nH]c3cc(Cl)ccc32)CC1 [DOMPERIDONE]
Ki [1]: 998 nM
IC50 [1]: 2000 nM
Ki [2]: 152 nM
IC50 [2]: 589 nM

COc1cc2nc(N3CCN(C(=O)c4ccco4)CC3)nc(N)c2cc1OC [PRAZOSIN]
Ki [1]: 19900 nM
IC50 [1]: 39800 nM
Ki [2]: 11600 nM
IC50 [2]: 44700 nM

CN1CCN2c3ccccc3Cc3ccccc3C2C1 (stereo unspecified) [MIANSERIN]
Ki [1]: 13.5 nM
IC50 [1]: 26.9 nM
Ki [2]: 3.04 nM
IC50 [2]: 11.7 nM

Nc1ccc2c(=O)n(CCN3CCC(C(=O)c4ccc(F)cc4)CC3)c(=O)[nH]c2c1
-Log IC50 [3]: 7.82
Ki [3]: 5.49 nM
Kd [4]: 2.03 nM
-Log IC50 [5]: 9.25
Ki [5]: 0.17 nM
Bmax [6]: 37 fmol/mg
IC50 [7]: 417 nM
Ki [7]: 164 nM
Bmax [8]: 4.18 fmol/mg
-Log IC50 [9]: 8.35
Ki [9]: 2.23 nM
IC50 [10]: 2.24 nM
Ki [10]: 1.22 nM
-Log IC50 [11]: < 6
-Log IC50 [12]: 5.25
-Log IC50 [13]: < 6
-Log IC50 [14]: < 6
T1/2 [15]: 12.4 min
half-life [15]: 7.8 min
-Log IC50 [16]: 8.86
Ki [16]: 0.36 nM
Kd [17]: 0.35 nM
Ki [18]: 4416 nM

Cc1nc2sccn2c(=O)c1CCN1CCC(=C(c2ccc(F)cc2)c2ccc(F)cc2)CC1 [RITANSERIN]
Ki [1]: 7.06 nM
IC50 [1]: 14.1 nM
Ki [2]: 0.9 nM
IC50 [2]: 3.47 nM
